Activity calls are given as the source filed them. No cut-off for these calls is given here.

One test relates to A549. Nature of the test: Cytotoxicity against human A549 cells assessed as inhibition of cell growth at 10 uM after 48 hrs by SRB assay relative to control. The note with it: for inhibition of growth at 10 µM: A549, 48 h, read-out: GI. Type of test: functional. The gist of the method: (§1)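 SRB protein assay in DMEM with 10% FBS at 37 °C, 5% CO2, 100% relative humidity. Cells seeded in 96-well plates, incubated 24 h, then exposed to drug at 10 µM for 48 h and processed per standard protocol. Absorbance read at 560 nm; growth percentage calculated for test wells relative to control wells.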
(In general: Sulforhodamine B stains cellular protein and so reports cell mass.)

In another test the test system is COLO 205. Nature of the test: Cytotoxicity against human COLO205 cells after 48 hrs assessed as inhibition of cell growth at 10 uM after 48 hrs by SRB assay relative to control. Type of test: functional. The following applies: COLO 205, 48 h, read-out: GI. In a few lines: as §1
The subject of a further test is THP-1. The test is described as follows: Cytotoxicity against human THP1 cells after 48 hrs assessed as inhibition of cell growth at 10 uM after 48 hrs by SRB assay relative to control. Type of test: functional. The note with it: THP-1, 48 h, read-out: GI. In a few lines: as §1
The test system of the next test is IMR-32. Nature of the test: Cytotoxicity against human IMR32 cells after 48 hrs assessed as inhibition of cell growth at 10 uM after 48 hrs by SRB assay relative to control. Type of test: functional. The following applies: for inhibition of growth at 10 µM: IMR-32, 48 h, read-out: GI. The gist of the method:
as §1

The test system of test [1] is MCF7. The test is described as follows: Cytotoxicity against human MCF7 cells after 48 hrs assessed as inhibition of cell growth at 10 uM after 48 hrs by SRB assay relative to control. Type of test: functional. The note with it: MCF7, 48 h, read-out: GI. In a few lines: as §1
A further test has as its system HEp-2. Nature of the test: Cytotoxicity against human Hep2 cells after 48 hrs assessed as inhibition of cell growth at 10 uM after 48 hrs by SRB assay relative to control. The note with it: for inhibition of growth at 10 µM: HEp-2, 48 h, read-out: GI. Type of test: functional. In a few lines:
as §1

In a further test the test system is PC-3. Nature of the test: Cytotoxicity against human PC3 cells after 48 hrs assessed as inhibition of cell growth at 10 uM after 48 hrs by SRB assay relative to control. Format: functional. The note with it: PC-3, 48 h, read-out: GI. In a few lines:
as §1

In test [2] the test system is MCF7. Nature of the test: Cell cycle arrest in human MCF7 cells assessed as accumulation at G1 phase at 4 uM after 24 hrs by FACS analysis (reference value: 58.33%). Type of test: functional. (In general: In flow cytometry, cells or beads pass a laser one at a time.)
For test [3], the system named is MCF7. Nature of the test: Cell cycle arrest in human MCF7 cells assessed as accumulation at S phase at 4 uM after 24 hrs by FACS analysis (reference value: 6.79%). Format: functional.
For test [4], the system named is MCF7. The test is described as follows: Cell cycle arrest in human MCF7 cells assessed as accumulation at G2/M phase at 4 uM after 24 hrs by FACS analysis (reference value: 34.88%). Format: functional.
The subject of test [5] is MCF7. Nature of the test: Inhibition of microtubule organization in human MCF7 cells at 4 uM after 24 hrs by immunofluorescence analysis. Type of test: cell-based. The gist of the method:
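MCF-7 cells were grown in DMEM with 10% fetal calf serum and penicillin/streptomycin at 37 °C and 5% CO2. Cells on cover slips were treated for 24 h, then fixed in 4% paraformaldehyde for 20 min. They were permeabilised with 0.2% Triton X-100, held in methanol at 4 °C overnight and blocked with 1% BSA. Staining used anti-α-tubulin (1:100, 2 h RT), FITC secondary and a DAPI/PI mount, with confocal imaging.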

In the case of `COc1ccc(/C=C\c2cc(OC)c(OC)c(OC)c2)cc1OCC(=O)Nc1nc2cc(C)c(C)cc2s1`, the inhibition of growth at 10 µM in the test on A549 is 41%; with COLO 205, 51%; in the test on THP-1, 76%; with IMR-32, 55%; in the test with MCF7 [1] it was 68%; in the test on HEp-2, 23%. Further, the inhibition of growth at 10 µM with PC-3 worked out at 36%. The Activity in the test on MCF7 [2] is given as 80.59%; with MCF7 [3] it was 3.04%; with MCF7 [4], 16.37%.

On to `COc1ccc(/C=C\c2cc(OC)c(OC)c(OC)c2)cc1OCC(=O)Nc1nc2ccc(Cl)cc2s1`, for which the “growth inhibition (GI)” value with A549 is “inactive”. Also, the inhibition of growth at 10 µM in the test on COLO 205 was 17%; in the test on THP-1 it was 70%; in the test on IMR-32 it was 51%; with MCF7 [1], 21%; in the test on HEp-2 it was 47%; in the test with PC-3, 41%.

For the molecule `COc1ccc(/C=C\c2cc(OC)c(OC)c(OC)c2)cc1OCC(=O)Nc1nc2c(C)cccc2s1`, the “growth inhibition (GI)” value with A549 and in the test on HEp-2 was “inactive” each time. Also, the inhibition of growth at 10 µM in the test with COLO 205 turned out to be 24%; in the test on THP-1, 19%; with IMR-32, 34%; in the test with MCF7 [1], 29%; with PC-3, 24%. Also, the Activity in the test on MCF7 [2] came out at 68.06%; in the test on MCF7 [3], 3.46%; in the test with MCF7 [4] it was 28.48%.

On to `COc1ccc(/C=C\c2cc(OC)c(OC)c(OC)c2)cc1OCC(=O)Nc1nc2ccc(C)cc2s1`, for which the inhibition of growth at 10 µM was determined as 37% in the test on A549; 33% in the test with COLO 205; 27% in the test with THP-1; 57% in the test with MCF7 [1]; 44% in the test on HEp-2; 22% in the test on PC-3. Besides, the “growth inhibition (GI)” value in the test on IMR-32 was “inactive”. Moreover, the Activity with MCF7 [2] stood at 41.7%; with MCF7 [3], 15.53%; with MCF7 [4] it was 42.82%.

Regarding `COc1ccc(/C=C\c2cc(OC)c(OC)c(OC)c2)cc1OCC(=O)Nc1nc2ccc([N+](=O)[O-])cc2s1`, the inhibition of growth at 10 µM with A549 was found to be 50%; in the test on COLO 205 it was 46%; with THP-1, 80%; in the test on IMR-32, 88%; in the test on MCF7 [1], 69%; with PC-3, 47%. Also, the “growth inhibition (GI)” value in the test with HEp-2 was “inactive”.

Consider `COC(=O)Nc1nc2cc(C(=O)c3cccs3)ccc2[nH]1`, for which, in the test on MCF7 [5], the inhibition entry is “Active”.

As to `CCOc1ccc2nc(NC(=O)COc3cc(/C=C\c4cc(OC)c(OC)c(OC)c4)ccc3OC)sc2c1`, the inhibition of growth at 10 µM in the test on A549 is 27%; with COLO 205, 45%; with THP-1, 37%; in the test with IMR-32, 54%; in the test on MCF7 [1] it was 35%; in the test with HEp-2 it was 49%. The inhibition of growth at 10 µM in the test with PC-3 was determined as 37%. Further, the values for the Activity in the test on MCF7 [2], in the test with MCF7 [3] and in the test with MCF7 [4] were 48.43%, 13.91% and 37.67%, respectively.

For `COc1ccc(/C=C\c2cc(OC)c(OC)c(OC)c2)cc1OCC(=O)Nc1ccc2ncsc2c1`, the “growth inhibition (GI)” value in the test with A549 was “inactive”. Also, the inhibition of growth at 10 µM is 11% with COLO 205; 41% in the test with THP-1; 46% with IMR-32; 19% with MCF7 [1]; 20% in the test on HEp-2; 58% with PC-3.

As to `COc1cccc2c1C(=O)c1c(O)c3c(c(O)c1C2=O)C[C@@](O)(C(=O)CO)C[C@@H]3O[C@H]1C[C@H](N)[C@H](O)[C@H](C)O1` [DOXORUBICIN], the inhibition of growth at 10 µM stood at 52% in the test on A549; 26% in the test on COLO 205; 83% in the test with THP-1; 73% in the test with IMR-32; 45% in the test with MCF7 [1]; 56% in the test with HEp-2. Besides, the inhibition of growth at 10 µM in the test on PC-3 came to 75%.
